Experimental data from PubChem BioAssay.
Records with an inconclusive call do not appear.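 Rule for the calls, unless noted: active = cell viability at or below a set limit in both duplicate runs, the limit being the all-compound median minus 4 SD (cut at about 23% in these data, passing the limit was not always enough); inconclusive = no clear call, values can overlap the other calls; inactive = the rest.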

Assays:
[1] = S. cerevisiae growth inhibition in permissive medium (OD615), pilot counter-assay for S. cerevisiae lifespan shortening project, permissive growth control (AID 705;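 active = growth inhibition above 25% in both replicates, a cutoff set 3 SD above the mean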); details: OD615, 24 h, at 10 µM, stronger effect = higher value
In short: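 System: S. cerevisiae with engineered DeaD lifespan system / Measured by: absorbance (optical density) at 615 nm / Read-out: reduction in yeast growth (OD615) / Times: 4 h cell pre-growth, 24 h exposure at 30 °C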

[2] = S. cerevisiae growth inhibition in restrictive medium, OD615, pilot screen, restrictive growth control, yeast lifespan reduction project (AID 706;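 active = growth inhibition above a set limit, 3 SD over mean compound inhibition, in both replicates, cut at about 43% in these data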;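 note: modified DeaD lifespan yeast strain shifted to restrictive glucose medium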); details: OD615, 48 h, at 10 µM, stronger effect = higher value
In short: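 System: Engineered S. cerevisiae DeaD strain | Buffer or medium: Glucose-based CSMM-D restrictive medium | Schedule: 4 h pre-incubation, 48 h exposure at 30 °C | Technique: Optical density at 615 nm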

[3] = doxorubicin toxicity protection in MRP-1 cells – H69AR cells, CellTiter-Glo, duplicate, MRP-1 activator project, pilot screen (AID 807;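 active = viability increase at or above a cutoff of the median across tested compounds plus 3 SD, cut at about 8.5% in these data, passing the limit was not always enough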;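 note: compound pretreatment 18-22 h then 72 h combined with doxorubicin; 0% = doxorubicin alone and 100% = vehicle without doxorubicin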); details: H69AR viability with doxorubicin, CellTiter-Glo luminescence; at 10 µM; stronger effect = higher value
[4] = viability of HCT116 without oncogenic beta-catenin – human colon tumor cells, pilot screen (AID 823); details: HCT116 beta-catenin knockout viability, CellTiter-Glo, 60 h; at 10 µM; stronger effect = lower value;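 note: 0% = wells killed by 20 µM Hyamine and 100% = untreated DMSO cell wells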
[5] = viability of PTEN-null HCT116 cells – cell-based, HCT116 clonal line, CellTiter-Glo, pilot screen (AID 824;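 active = viability at or below 27.92% in each of two runs, the all-compound median minus 4 SD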;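 note: 0% = 20 µM Hyamine control and 100% = vehicle cell control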); details: HCT116 PTEN-deleted viability, 60 h, at 10 µM, stronger effect = lower value
[6] = RAM pathway blockade in budding yeast – dse1pr::URA3 reporter, 5-FOA selection, pilot screen (AID 869;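 active = inhibition over a set limit, the all-compound mean plus 3 SD, in both replicate runs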;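 note: 0% = DMSO wells with no growth and 100% = 10 µM 1-NA-PP1 with full growth; RAM network block rescues cells from 5-FOA so hits raise OD615 growth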); details: S. cerevisiae dse1pr::URA3 5-FOA growth, OD615, 2 d; at 10 µM; stronger effect = higher value; strain carries analog-sensitive mutant Cbk1 kinase
[7] = RAM signaling pathway blockade in yeast – S. cerevisiae, Pdr1DBD-CYC8 efflux-inhibited sensitized strain, primary screen (AID 1298;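 active = RAM network inhibition above 8.4% in each of two replicates, 3 SD over the compound average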;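 note: 0% = DMSO untreated cells without growth and 100% = 10 µM 1-NA-PP1 full growth; higher means more yeast growth rescued from 5-FOA killing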); details: S. cerevisiae cbk1-as DSE1-URA3 strain, 5-FOA growth OD615, 2 d; at 50 µM; stronger effect = higher value

CCOc1ccc(S(=O)(=O)N2CCN(S(=O)(=O)c3ccc(OCC)cc3)C(C)C2)cc1 (stereo unspecified)
inactive: growth inhibition [1] -7.32% | growth inhibition [2] 1.25% | viability increase [3] -5.22% | viability [4] 93% | viability [5] 93.7% | inhibition [6] 1.27% | RAM network inhibition [7] 6.32%

CCOC(=O)c1c(C)[nH]c(C(=O)OC)c1CCC(=O)OC
inactive: growth inhibition [1] -9.89% | growth inhibition [2] -23.6% | viability increase [3] -2.86% | viability [4] 90.8% | viability [5] 91.9% | inhibition [6] 2.56% | RAM network inhibition [7] 2.65%

CC1(C)Cc2ccccc2-c2nc(NCCO)n(-c3ccccc3)c(=O)c21
inactive: growth inhibition [1] -7.5% | growth inhibition [2] -15.2% | viability increase [3] -2.92% | viability [4] 84.8% | viability [5] 83% | inhibition [6] -0.14% | RAM network inhibition [7] 3.93%

C=CCn1cc(C(=O)N2CCN(C)CC2)c(=O)c2cc(S(=O)(=O)N3CCCC3)ccc21
inactive: growth inhibition [1] -6.54% | growth inhibition [2] -12.6% | viability increase [3] -0.09% | viability [4] 105% | viability [5] 106% | inhibition [6] 0.73% | RAM network inhibition [7] 3.9%

Cc1ccc(C(=O)NCc2ccc(Cl)c(Cl)c2)o1
inactive: growth inhibition [1] -3.73% | growth inhibition [2] 4.06% | viability increase [3] 0.03% | viability [4] 98% | viability [5] 98.5% | inhibition [6] 0.67% | RAM network inhibition [7] 1.28%

CC(C)NC(=O)c1ccc(CS(=O)(=O)c2ccc(Br)cc2)o1
inactive: growth inhibition [1] 4.63% | growth inhibition [2] 3.97% | viability increase [3] -1.73% | viability [4] 87.1% | viability [5] 95.1% | inhibition [6] 1.95% | RAM network inhibition [7] 4.82%

COCC(=O)NCCc1nc2ccccc2[nH]1
inactive: growth inhibition [1] -0.385% | growth inhibition [2] 1.45% | viability increase [3] -2.27% | viability [4] 98.7% | viability [5] 99.1% | inhibition [6] -0.325% | RAM network inhibition [7] 0.89%

O=C(Nc1nnc(-c2ccco2)o1)C1CCCCC1
inactive: growth inhibition [1] -17% | growth inhibition [2] -13.8% | viability increase [3] -1.58% | viability [4] 99.1% | viability [5] 93.2% | inhibition [6] 1.52% | RAM network inhibition [7] 0.58%

CC(C)Sc1nc2c(c(=O)n1C)SC(C)C2 (stereo unspecified)
inactive: growth inhibition [1] -7.53% | growth inhibition [2] 2.86% | viability increase [3] -1.28% | viability [4] 106% | viability [5] 99.5% | inhibition [6] 1.61% | RAM network inhibition [7] 5.77%

O=C(Cn1c(N2CCN(c3ccccc3)CC2)nc2ccccc21)c1ccccc1
inactive: growth inhibition [1] -10.3% | growth inhibition [2] -9.96% | viability increase [3] -3.76% | viability [4] 84.3% | viability [5] 93.6% | inhibition [6] 2.6% | RAM network inhibition [7] 4.62%

Cc1nn(Cc2c(Cl)cccc2Cl)c(C)c1NC(=O)c1cc(C(C)C)on1
inactive: growth inhibition [1] -10.6% | growth inhibition [2] 0.6% | viability increase [3] -1.33% | viability [4] 74.2% | viability [5] 62.9% | inhibition [6] 2.81% | RAM network inhibition [7] 2.56%

COC(=O)c1ccc(NC(=O)c2cccc(OC)c2)cc1
inactive: growth inhibition [1] -1.57% | growth inhibition [2] 7.93% | viability increase [3] 1.59% | viability [4] 69.9% | viability [5] 80.7% | inhibition [6] 0.875% | RAM network inhibition [7] 8.05%

CC(=O)c1cccc(NC2c3ccccc3C(=O)N2Cc2ccc3c(c2)OCO3)c1 (stereo unspecified)
inactive: growth inhibition [1] -2.94% | growth inhibition [2] 7.7% | viability increase [3] -2.61% | viability [4] 92.7% | viability [5] 79.6% | inhibition [6] 2.9% | RAM network inhibition [7] 2.2%

COc1ccc(S(=O)(=O)N2CCC(C(=O)N3CCc4ccccc4C3)CC2)cc1
inactive: growth inhibition [1] 11.1% | growth inhibition [2] -10.1% | viability increase [3] -5.43% | viability [4] 93.5% | viability [5] 85% | inhibition [6] 0.13% | RAM network inhibition [7] 2.53%

CC(=O)Nc1ccc2nc(-c3cccs3)[nH]c2c1
inactive: growth inhibition [1] -5.51% | growth inhibition [2] -15.4% | viability increase [3] -2.88% | viability [4] 97.8% | viability [5] 90.3% | inhibition [6] 2.38% | RAM network inhibition [7] 4.66%

COc1ccc(C(=O)N2CCN(c3ccc(C)cc3C)CC2)cc1OC
inactive: growth inhibition [1] -12.4% | growth inhibition [2] -0.18% | viability increase [3] 3.24% | viability [4] 72.9% | viability [5] 85.7% | inhibition [6] 1.66% | RAM network inhibition [7] 2.92%

CCOc1ccc2nc(N3CCCC(C(=O)N4CCN(CC)CC4)C3)sc2c1 (stereo unspecified)
inactive: growth inhibition [1] -4.44% | growth inhibition [2] -8.34% | viability increase [3] 0.55% | viability [4] 102% | viability [5] 96.2% | inhibition [6] 0.775% | RAM network inhibition [7] 2.01%

COc1ccc(-c2cn3c(C)c(C(=O)N4CCCc5ccccc54)sc3n2)cc1
inactive: growth inhibition [1] 0.505% | growth inhibition [2] 24.2% | viability increase [3] -3.31% | viability [4] 64.9% | viability [5] 65.6% | inhibition [6] 0.565% | RAM network inhibition [7] 3.08%

COc1ccc(Cn2c(=O)[nH]c3cc(C(=O)NCCCN4CCCCC4)ccc3c2=O)cc1
inactive: growth inhibition [1] -4.93% | growth inhibition [2] -8.5% | viability increase [3] -2.31% | viability [4] 74.5% | viability [5] 77.4% | inhibition [6] 0.53% | RAM network inhibition [7] 4.83%

C=CCOC(=O)CCP(=O)(CCC(=O)OCC=C)c1ccccc1
inactive: growth inhibition [1] 5.05% | growth inhibition [2] 1.05% | viability increase [3] -1.13% | viability [4] 96.5% | viability [5] 98.8% | inhibition [6] -0.22% | RAM network inhibition [7] -1.29%

CCCN(CCC(=O)Nc1ccccc1F)CC1CC1
inactive: growth inhibition [1] -12.8% | growth inhibition [2] -18.1% | viability increase [3] -1.44% | viability [4] 99.1% | viability [5] 95.3% | inhibition [6] 0.64% | RAM network inhibition [7] -0.31%

C=CCSc1nnc(CSc2nc3sc4c(c3c(=O)[nH]2)CCCC4)n1-c1ccccc1
inactive: growth inhibition [1] 9.19% | growth inhibition [2] 37.7% | viability increase [3] 0.54% | viability [4] 93.2% | viability [5] 91.2% | inhibition [6] 1.42% | RAM network inhibition [7] 11%

CN1C(=O)/C(=C2\SC(=S)N(C(CCC(=O)O)C(=O)O)C2=O)c2ccccc21 (stereo unspecified)
inactive: growth inhibition [1] 2.35% | growth inhibition [2] -1.85% | viability increase [3] -2.67% | viability [4] 107% | viability [5] 98.8% | inhibition [6] 1.11% | RAM network inhibition [7] 0.96%
